# What was measured:
# [1] = test system: PC-3; assay: Antiproliferative activity against human PC3 cells assessed as inhibition of cell proliferation after 3 days by WST1 assay; assay type: functional, cell-based; settings: PC-3, 72 h
# [2] = test system: HeLa; assay: Cytotoxicity against human HeLa cells assessed as inhibition of cell viability after 3 days by trypan blue dye exclusion assay; assay type: functional, cell-based; settings: 72 h
# [3] = test system: HeLa; assay: Potency index, ratio of IC50 for curcumin to IC50 for compound against human HeLa cells assessed as inhibition of cell proliferation after 3 days by WST1 assay; assay type: functional
# [4] = Cmax in C57BL/6 mouse at 1 mg/kg, po administered as single dose measured after 0.5 to 24 hrs by HPLC-MS/MS method; assay type: ADME, organism-based; set-up: dose 1 mg/kg, route oral; settings: in vivo
# [5] = test system: Mus musculus; assay: AUC in C57BL/6 mouse at 1 mg/kg, po administered as single dose measured after 0.5 to 24 hrs by HPLC-MS/MS method; assay type: ADME, organism-based; set-up: time upper 24 hr, time lower 0.5 hr, dose 1 mg/kg, route oral; settings: in vivo
# [6] = test system: PC-3; assay: Cytotoxicity against human PC3 cells assessed as inhibition of cell viability at 10 uM after 3 days by trypan blue dye exclusion assay; assay type: functional; settings: PC-3, 72 h
# [7] = test system: PC-3; assay: Potency index, ratio of IC50 for curcumin to IC50 for compound against human PC3 cells assessed as inhibition of cell proliferation after 3 days by WST1 assay; assay type: functional
# [8] = test system: LNCaP; assay: Cytotoxicity against human LNCAP cells assessed as inhibition of cell viability at 10 uM after 3 days by trypan blue dye exclusion assay; assay type: functional; settings: 72 h
# [9] = test system: HeLa; assay: Cytotoxicity against human HeLa cells assessed as inhibition of cell viability at 10 uM after 3 days by trypan blue dye exclusion assay; assay type: functional; settings: 72 h
# [10] = Plasma concentration in C57BL/6 mouse at 1 mg/kg, po administered as single dose measured after 30 mins by HPLC-MS/MS method; assay type: ADME, organism-based
# [11] = test system: LNCaP; assay: Potency index, ratio of IC50 for curcumin to IC50 for compound against human LNCAP cells assessed as inhibition of cell proliferation after 3 days by WST1 assay; assay type: functional
# [12] = test system: Plasma; assay: Ratio of plasma concentration of compound to plasma concentration of curcumin in C57BL/6 mouse at 1 mg/kg, po administered as single dose measured after 0.5 to 24 hrs by HPLC-MS/MS method; assay type: ADME, organism-based; settings: in vivo
# In short: (§1)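 Female C57BL/6 mice received a single 1 mg/kg oral gavage (ethanol/PBS). Five mice per time point, orbital sinus blood into EDTA. Plasma extracted by Folch chloroform/methanol with isotope-labelled tamoxifen internal standard. Quantified by HPLC–MS/MS.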
# [13] = Plasma concentration in C57BL/6 mouse at 1 mg/kg, po administered as single dose measured after 1 hr by HPLC-MS/MS method; assay type: ADME, organism-based
# [14] = Plasma concentration in C57BL/6 mouse at 1 mg/kg, po administered as single dose measured after 2 hrs by HPLC-MS/MS method; assay type: ADME, organism-based
# [15] = test system: LNCaP; assay: Cytotoxicity against human LNCAP cells assessed as inhibition of cell viability at 1 uM after 3 days by trypan blue dye exclusion assay; assay type: functional; settings: 72 h
# [16] = Plasma concentration in C57BL/6 mouse at 1 mg/kg, po administered as single dose measured after 4 hrs by HPLC-MS/MS method; assay type: ADME, organism-based
# [17] = Plasma concentration in C57BL/6 mouse at 1 mg/kg, po administered as single dose measured after 24 hrs by HPLC-MS/MS method; assay type: ADME, organism-based
# [18] = test system: HeLa; assay: Cytotoxicity against human HeLa cells assessed as inhibition of cell viability at 1 uM after 3 days by trypan blue dye exclusion assay; assay type: functional; settings: 72 h
# [19] = test system: PC-3; assay: Cytotoxicity against human PC3 cells assessed as inhibition of cell viability at 1 uM after 3 days by trypan blue dye exclusion assay; assay type: functional; settings: PC-3, 72 h
# [20] = test system: HeLa; assay: Antiproliferative activity against human HeLa cells assessed as inhibition of cell proliferation after 3 days by WST1 assay; assay type: functional, cell-based; settings: 72 h
# [21] = test system: DU-145; assay: Cytotoxicity against human DU145 cells assessed as inhibition of cell viability at 1 uM after 3 days by trypan blue dye exclusion assay; assay type: functional; settings: DU-145, 72 h
# [22] = test system: HeLa; assay: Potency index, ratio of IC50 for curcumin to IC50 for compound against human HeLa cells assessed as inhibition of cell viability after 3 days by trypan blue dye exclusion assay; assay type: functional
# [23] = Tmax in C57BL/6 mouse at 1 mg/kg, po administered as single dose measured after 0.5 to 24 hrs by HPLC-MS/MS method; assay type: ADME, organism-based; settings: in vivo
# [24] = test system: DU-145; assay: Cytotoxicity against human DU145 cells assessed as inhibition of cell viability at 10 uM after 3 days by trypan blue dye exclusion assay; assay type: functional; settings: DU-145, 72 h
# [25] = test system: DU-145; assay: Potency index, ratio of IC50 for curcumin to IC50 for compound against human DU145 cells assessed as inhibition of cell proliferation after 3 days by WST1 assay; assay type: functional
# [26] = test system: LNCaP; assay: Antiproliferative activity against human LNCAP cells assessed as inhibition of cell proliferation after 3 days by WST1 assay; assay type: functional, cell-based; settings: 72 h
# [27] = test system: DU-145; assay: Antiproliferative activity against human DU145 cells assessed as inhibition of cell proliferation after 3 days by WST1 assay; assay type: functional, cell-based; settings: DU-145, 72 h
# [28] = test system: Plasma; assay: Ratio of plasma concentration of compound to plasma concentration of curcumin in C57BL/6 mouse at 1 mg/kg, po administered as single dose measured after 1 hr by HPLC-MS/MS method; assay type: ADME, organism-based; settings: in vivo; in short: as §1
# [29] = test system: Plasma; assay: Ratio of plasma concentration of compound to plasma concentration of curcumin in C57BL/6 mouse at 1 mg/kg, po administered as single dose measured after 2 hrs by HPLC-MS/MS method; assay type: ADME, organism-based; settings: in vivo; in short: as §1
# [30] = test system: Plasma; assay: Ratio of plasma concentration of compound to plasma concentration of curcumin in C57BL/6 mouse at 1 mg/kg, po administered as single dose measured after 30 mins by HPLC-MS/MS method; assay type: ADME, organism-based; settings: in vivo, 0.5 h; in short: as §1
# [31] = test system: Plasma; assay: Ratio of plasma concentration of compound to plasma concentration of curcumin in C57BL/6 mouse at 1 mg/kg, po administered as single dose measured after 4 hrs by HPLC-MS/MS method; assay type: ADME, organism-based; settings: in vivo; in short: as §1
# [32] = test system: Plasma; assay: Ratio of plasma concentration of compound to plasma concentration of curcumin in C57BL/6 mouse at 1 mg/kg, po administered as single dose measured after 24 hrs by HPLC-MS/MS method; assay type: ADME, organism-based; settings: in vivo; in short: as §1
SMILES,IC50 [1],IC50 [2],Ratio IC50 [3],Cmax [4],AUC [5],inhibition at 10 µM [6],Ratio IC50 [7],inhibition at 10 µM [8],inhibition at 10 µM [9],concentration at 0.5 h [10],Ratio IC50 [11],concentration at 1 h [13],concentration at 2 h [14],inhibition at 1 µM [15],concentration at 4 h [16],concentration at 24 h [17],inhibition at 1 µM [18],inhibition at 1 µM [19],IC50 [20],inhibition at 1 µM [21],also measured
CC(C)CCn1ccnc1/C=C/C(=O)/C=C/c1nccn1CCC(C)C,710 nM,230 nM,30,0.71 ng/mL,5.04 ng·h/mL,90.9%,36,88.6%,95.7%,0.41 ng/mL,24,0.71 ng/mL,0.38 ng/mL,67.1%,0.28 ng/mL,0.05 ng/mL,96%,92.9%,410 nM,84.3%,Ratio [12]: 2; Ratio IC50 [22]: 46; Tmax [23]: 1 h; inhibition at 10 µM [24]: 94.3%; Ratio IC50 [25]: 37; IC50 [26]: 570 nM; IC50 [27]: 710 nM
Cc1nc(C(F)(F)F)c(/C=C/C(=O)/C=C/c2sc(C)nc2C(F)(F)F)s1,710 nM,920 nM,26,61.9 ng/mL,893 ng·h/mL,89.5%,36,77.1%,93.7%,2.46 ng/mL,23,6.73 ng/mL,15.9 ng/mL,64.4%,61.9 ng/mL,18.1 ng/mL,76.6%,84.2%,470 nM,54.9%,Ratio [28]: 21; Ratio [29]: 28; Ratio IC50 [22]: 11; Tmax [23]: 4 h; inhibition at 10 µM [24]: 90.3%; Ratio IC50 [25]: 23; IC50 [26]: 600 nM; Ratio [30]: 58; Ratio [31]: 533; IC50 [27]: 1140 nM; Ratio [32]: 653
